DSG3 Ab inh – inhibitors of pemphigus antibody binding to DSG3, primary screen, biochemical, bead-based, flow cytometry, scFv-GFP; Desmoglein-3 (Homo sapiens), P32926; DSG3-coupled beads, scFv-anti-DSG3-GFP binding; active compounds read low; binding (percent of control), % at 10 µM; hit rate 0.48% among 310,000; AID 588358, 2011;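 active means binding more than 3 SD below its plate's average and above zero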;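 further: hits lower antibody fragment binding to DSG3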
MBD2 DNA inh – inhibitors of MBD2 binding to methylated DNA, primary screen, biochemical, TR-FRET, DNA-binding domain, human; MBD2 binding to methylated oligonucleotide; inhibition, % at 4.4 µM; hit rate 0.31% among 370,000; in the data active means inhibition above about 13%
UHRF1 MBD2 ctr – UHRF1 methylated DNA binding inhibitors, primary screen, counter-screen for MBD2 inhibitor project, biochemical, TR-FRET, human UHRF1, single concentration; inhibition, % at 4.4 µM; AID 687016, 2013; UHRF1 binding to methylated oligo; hit rate 0.75% among 370,000; E3 ubiquitin-protein ligase UHRF1 (Homo sapiens), Q96T88; in the data active means inhibition above about 21%;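 further: UHRF1 SRA domain binding a hemimethylated CpG hairpin DNA probe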
Target sequence (Q96T88 whole entry, looked up, the tested form may be a part): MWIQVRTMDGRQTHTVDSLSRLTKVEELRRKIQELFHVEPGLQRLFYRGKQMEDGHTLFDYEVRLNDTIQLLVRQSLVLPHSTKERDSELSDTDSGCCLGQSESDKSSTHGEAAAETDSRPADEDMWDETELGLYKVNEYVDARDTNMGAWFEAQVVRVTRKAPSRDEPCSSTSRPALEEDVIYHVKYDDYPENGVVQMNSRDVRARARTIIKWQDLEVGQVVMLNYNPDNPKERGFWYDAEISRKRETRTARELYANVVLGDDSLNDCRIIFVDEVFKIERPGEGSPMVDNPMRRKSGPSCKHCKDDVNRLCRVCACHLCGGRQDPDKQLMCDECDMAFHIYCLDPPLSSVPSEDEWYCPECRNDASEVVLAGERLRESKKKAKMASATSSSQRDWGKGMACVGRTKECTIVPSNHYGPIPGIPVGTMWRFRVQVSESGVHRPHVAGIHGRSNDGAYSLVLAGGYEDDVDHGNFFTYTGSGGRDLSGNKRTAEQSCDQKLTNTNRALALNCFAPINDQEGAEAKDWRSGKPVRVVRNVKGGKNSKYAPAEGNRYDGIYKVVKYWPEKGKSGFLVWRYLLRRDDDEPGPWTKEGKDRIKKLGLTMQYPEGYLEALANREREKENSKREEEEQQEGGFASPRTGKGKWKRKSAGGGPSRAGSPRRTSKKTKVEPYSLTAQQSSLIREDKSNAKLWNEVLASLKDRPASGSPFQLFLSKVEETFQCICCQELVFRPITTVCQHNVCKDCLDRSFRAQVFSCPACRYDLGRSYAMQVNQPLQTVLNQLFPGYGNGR
SUMO1 PPI mod – modulators of SUMO1 protein-protein interactions, primary screen, biochemical, uHTS. SUMO1 binding to a labelled peptide, TR-FRET, 1 h. hit rate 0.33% among 360,000. inhibition, % at 20 µM. Small ubiquitin-related modifier 1 (Homo sapiens), P63165
NS3 helicase inh – inhibitors of HCV NS3 helicase, primary screen, biochemical, Cy5 molecular beacon fluorescence; Hepatitis C virus NS3 helicase; NS3 helicase DNA unwinding; inhibition, % at 10.9 µM; hit rate 0.56% among 290,000;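 active means inhibition above the mean of all tested compounds plus 3 SD, set per campaign, cut at about 35% in these data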
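Compound dosing – single dose, 10.9 µM nominal final, DMSO 0.8% final · System – NS3 helicase fragment of HCV · Buffer or medium – MOPS pH 6.5, MgCl2, DTT, Tween20, BSA · Signal – Cy5 beacon fluorescence read at start and 1 h · Also added – annealed dual-labelled DNA beacon duplex, ATP-started · Schedule – 1 h at 25 °C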
DNMT1 block – human DNMT1 methyltransferase inhibitors, primary screen, biochemical, molecular beacon, fluorescence, HinP1I cleavage, uHTS. AID 588458, 2011. inhibition (reported as % activation of signal), % at 10 µM. hit rate 0.83% among 360,000; in the data active means inhibition above about 50%
NS3 hel confirm – HCV NS3 helicase inhibitors, retest, confirmation, biochemical, Cy5 molecular beacon fluorescence, triplicate; hit rate 31% among 1,600; inhibition, % at 10.9 µM; shares compounds with NS3 helicase inh; NS3 helicase DNA unwinding; AID 1943, 2009;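 active means inhibition above the mean of all tested compounds plus 3 SD, cutoff set per campaign, cut at about 36% in these data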
DNA FID counter – compounds displacing fluorescent DNA intercalator, artefact control for HCV NS3 helicase inhibitor project, biochemical, FID fluorescence, triplicate. shares compounds with NS3 helicase inh. DNA fluorescent intercalator displacement. inhibition, % at 7.9 µM. hit rate 4% among 1,600. AID 1945, 2009;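 further: higher means more displacement of ethidium bromide from the DNA hairpin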
DNA FID DR – compounds displacing fluorescent intercalator from DNA, dose response, counter-screen for HCV NS3 helicase inhibitor project, biochemical, fluorescence | shares compounds with NS3 helicase inh | fluorescent intercalator displacement from DNA | IC50, µM | 120 tested, under 10 active; call rule not given here
DNMT1 interf DR – spectral interference with molecular beacon fluorescence, dose response, artefact control for DNMT1 inhibitor project, biochemical, fluorescent molecular beacon | 200 tested, under 10 active | IC50, µM | spectral interference counter-screen | AID 602382, 2012 | shares compounds with DNMT1 block; call rule not given here
DNMT1 confirm – DNMT1 methyltransferase inhibitor retest, confirmation, biochemical, molecular beacon, fluorescence, single concentration; shares compounds with DNMT1 block; DNMT1 molecular beacon HinP1I cleavage; inhibition, % at 10 µM; hit rate 8% among 2,300;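 active means average inhibition of at least 30% in the single-concentration confirmation test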
DNMT1 interf – shows spectral interference in the DNMT1 beacon assay. shares compounds with DNMT1 block. DNMT1 molecular beacon spectral interference counterscreen, fluorescence 485/520. activation (fluorescence interference), % at 10 µM. hit rate 1% among 2,300. AID 602387;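 active means activation of at least 30% at 10 µM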;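 further: DNMT1 catalytic domain with a HinP1I cleavage step and a FAM/dabcyl DNA beacon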
Hits are given with their value; . = inactive; / = no result shown. Sampled rows, rich in hits. Any-hit rate of the full collection: about 2.5%. Unless noted, no stated cut-off is given here; in the data, active means inhibition above about 37%; inactive means the rest.

SMILES	DSG3 Ab inh	MBD2 DNA inh	UHRF1 MBD2 ctr	SUMO1 PPI mod	NS3 helicase inh	DNMT1 block	NS3 hel confirm	DNA FID counter	DNMT1 confirm	DNMT1 interf	others
Cc1ccc(NC(=O)C2CC(=O)N(Cc3ccccc3)C2)cc1S(=O)(=O)N1CCCCCC1 (stereo not drawn)	/	.	.	.	.	.	/	/	/	/
CCN(CC)C(=O)COC(=O)c1cc(-c2ccco2)nc2ccccc12	.	.	.	.	44.5	72.7	.	.	.	.
O=S(=O)(Cc1noc(-c2ccc(Cl)cc2)n1)Cc1ccco1	.	.	.	.	52.1	83.0	.	.	.	.
CCCc1nc2sc3ccccc3c(=O)c2c(=O)n1Cc1ccco1	/	.	.	.	46.4	75.6	.	.	.	.
Cc1cc(/C=C2/C(=O)N(C)C(=S)N2C)c(C)n1C1CC1	.	.	.	.	.	.	/	/	/	/
Cc1cccc(NS(=O)(=O)c2c(C)[nH]c(C)c2C(=O)N2CCCC2)c1	.	.	.	.	.	.	/	/	/	/
CSc1ccc(/C=C(\NC(=O)c2ccco2)C(=O)N2CCCCC2)cc1	.	.	.	.	.	.	/	/	/	/
COc1ccc(N=C2NC(=O)/C(=C\c3ccco3)S2)cc1	.	.	.	.	41.2	70.2	.	.	.	.
Nc1c(C(=O)Nc2ccccc2F)sc2nc(-c3cccnc3)ccc12	.	.	.	.	.	.	/	/	/	/
CC(COc1cccc(F)c1)CN1CCC(C(O)(c2ccccc2)c2ccccc2)CC1 (stereo not drawn)	/	.	.	/	/	/	/	/	/	/
CCOc1ccc(C(C)=O)cc1CN1C(=O)NC2(CCCCCCC2)C1=O	.	.	.	.	.	.	/	/	/	/
O=C(CSCC(=O)NC1CCCC1)Nc1ccccc1	.	.	.	.	.	.	/	/	/	/
COc1cccc(=O)c2c(C)n(CC(=O)c3ccccc3)c(C)c12	/	.	.	.	58.3	63.3	.	.	.	.
O=C(CSc1nnc(-c2ccccn2)o1)Nc1cccc(Cl)c1	.	.	.	.	.	.	/	/	/	/
CC1=NN(c2ccc(C)c(C)c2)C(=O)/C1=C\C=C\c1ccc([N+](=O)[O-])o1	.	.	.	.	39.9	91.1	.	.	.	.
COc1ccccc1CNC(=O)C1CC(c2ccccc2F)=NO1 (stereo not drawn)	.	.	.	.	/	.	/	/	/	/
NC(=O)c1sc2nc(-c3ccco3)ccc2c1N	.	.	27.9	.	73.5	97.7	.	.	.	.
CCOC(=O)C1=C(O)/C(=C\c2ccc(CNC(=O)C(=O)Nc3ccccc3)o2)N=C1C	.	.	.	.	39.6	101.3	.	.	.	.
O=C1CC(c2ccco2)CC(O)=C1C=Nc1cc(Cl)ccc1O (stereo not drawn)	.	.	21.1	.	42.5	89.1	.	.	.	.
O=C(/C=C/c1ccco1)Nc1sc2c(c1C(=O)O)CCC2	.	.	33.0	.	47.1	53.2	.	.	.	.
O=C(O)C(c1ccccc1)N1C(=O)/C(=C\c2ccc(-c3ccccc3Cl)o2)SC1=S (stereo not drawn)	.	.	.	91.9	59.1	98.3	83.4	57.4	69.4	.	DNMT1 interf DR=34.4
Cc1cc(/C=C2\SC(=S)NC2=O)c(C)n1C1CC1	.	.	.	.	76.2	65.9	36.4	.	.	.
Cc1ccsc1CN(C)C(=O)c1ccc(Oc2ccccc2)cc1	/	.	.	.	.	.	/	/	/	/
CN(CC(=O)Nc1ccccc1Br)C(=O)c1cccc(S(=O)(=O)NCc2ccccc2)c1	.	.	.	.	/	.	/	/	/	/
O=C(OCc1cc(=O)n2c(n1)sc1ccccc12)c1ccc(O)cc1O	.	.	.	.	36.1	69.8	.	.	.	.
SMILES	DSG3 Ab inh	MBD2 DNA inh	UHRF1 MBD2 ctr	SUMO1 PPI mod	NS3 helicase inh	DNMT1 block	NS3 hel confirm	DNA FID counter	DNMT1 confirm	DNMT1 interf	others
COc1ccc(Br)cc1/C=C/C(=O)Nc1ccc(C)cc1	.	.	.	.	.	.	/	/	/	/
Cc1cccc(NC(=O)CSc2nnc(-c3ccco3)c(-c3ccco3)n2)c1C	/	/	/	.	52.0	106.1	76.6	.	.	.
CCCC1=NN(C(=O)Cc2ccc(OC)cc2)C(O)(C(F)(F)F)C1 (stereo not drawn)	.	.	.	.	.	.	/	/	/	/
C/C=C(/C)C(=O)Nc1cccc(C2=NOC3(C2)C[C@H](C(N)=O)N(C(=O)COc2ccc(Cl)cc2)C3)c1 (stereo partly drawn)	.	.	.	.	/	.	/	/	/	/
Cc1ccc2cc(CCNC(=O)CC(C)(C)C)c(=O)[nH]c2c1C	.	.	.	.	.	.	/	/	/	/
O=C(O)c1ccccc1/C=N/NC(=O)c1cc(-c2ccco2)nc2ccccc12	.	.	.	57.4	42.0	90.7	68.4	.	38.3	.	DNA FID DR=.;DNMT1 interf DR=.
CN(C)C(=S)Nn1c(-c2ccccc2)nc2ccccc2c1=O	.	.	.	.	.	.	/	/	/	/
CC(C)c1ccc(NC(=O)N2CCC(c3nc4ccccc4o3)CC2)cc1	.	/	/	.	.	.	/	/	/	/
N=C1/C(=C\c2ccc(SCc3ccco3)o2)C(=O)N=C2SC=NN12	.	.	50.8	43.0	53.2	106.1	63.0	.	.	.
O=C(O)c1cccc(-n2cccc2/C=C/[N+](=O)[O-])c1	24.3	21.3	73.5	67.7	41.4	88.6	40.5	.	.	.
NC(=O)c1ccccc1NC(=O)CSc1nc2c(c(=O)[nH]1)CCCC2	.	.	.	.	.	.	/	/	/	/
Cc1ccc(OCC(=O)Nc2nnc(S(=O)(=O)N3CCC(C)CC3)s2)cc1	74.4	.	.	.	36.0	57.8	.	.	.	.
Cc1ccccc1NC(=O)Cn1c(=O)oc2ccccc21	.	.	.	.	.	.	/	/	/	/
Cc1nn(CCc2nc(-c3ccco3)cs2)c2[nH]c(=O)cc(C(F)(F)F)c12	.	.	.	.	46.0	60.6	71.5	.	.	.
Oc1ccc(/C=N/Nc2ccc(C(F)(F)F)cn2)cc1	.	.	.	.	.	.	/	/	/	/

Bioassay records (PubChem)
